ChEMBL document CHEMBL6121033, “N-Arylsulfonylated C-Homoaporphines as a New Class of Antiplatelet and Antimicrobial Agents” (ACS Med Chem Lett, 2025)
Converted amounts (≈) assume the structure as drawn. The source made the active and inactive calls. No cut-off for these calls is given here.

What was measured:
Macrophomina phaseolina = assay: Antifungal activity against Macrophomina phaseolina assessed as inhibition of fungal growth by agar well diffusion method; type: functional
Aspergillus niger [1] = assay: Antifungal activity against Aspergillus niger assessed as inhibition of fungal growth by agar well diffusion method; type: functional
Trichoderma reesei [2] = assay: Antifungal activity against Trichoderma reesei assessed as inhibition of fungal growth by agar well diffusion method; type: functional
Bacillus subtilis = assay: Antibacterial activity against Bacillus subtilis MTCC 10619 assessed as inhibition of bacterial growth incubated for 24 hrs by serial dilution method; type: functional
In short: (§1)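 MIC found by serial dilution, with ampicillin as positive control. Strains were Gram-negative E. coli MTCC 443 and Gram-positive B. subtilis MTCC 10619. A first agar diffusion screen of all compounds and the control was run at a fixed 100 μg/mL.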

Plasma [3] = assay: Antiplatelet aggregation activity in rabbit platelet-rich plasma assessed as inhibition of arachidonic acid-induced platelet aggregation by turbidimetric based Lumi-aggregometry; type: functional; conditions: Oryctolagus cuniculus
Escherichia coli = assay: Antibacterial activity against Escherichia coli MTCC 443 assessed as inhibition of bacterial growth incubated for 24 hrs by serial dilution method; type: functional; in short: as §1
Plasma [4] = assay: Potency index, ratio of Acetylsalicylic acid IC50 to test compound IC50 for antiplatelet aggregation activity in rabbit platelet-rich plasma assessed as inhibition of arachidonic acid-induced platelet aggregation by turbidimetric aggregometry analysis; type: functional, Oryctolagus cuniculus
Trichoderma reesei [5] = assay: Potency index, ratio of Ketaconazole MIC to test compound MIC for antifungal activity against Trichoderma reesei assessed as inhibition of fungal growth by agar well diffusion method; type: functional
Aspergillus niger [6] = assay: Potency index, ratio of Ketaconazole MIC to test compound MIC for antifungal activity against Aspergillus niger assessed as inhibition of fungal growth by agar well diffusion method; type: functional

Row | Compound | MIC (Macrophomina phaseolina) | MIC (Aspergillus niger [1]) | MIC (Trichoderma reesei [2]) | IC50 (Plasma [3]) | MIC (Bacillus subtilis) | MIC (Escherichia coli) | Activity (Trichoderma reesei [2]) | Activity (Bacillus subtilis) | Activity (Escherichia coli) | Ratio (Plasma [4]) | Ratio (Trichoderma reesei [5]) | Ratio (Aspergillus niger [6]) | Activity (Macrophomina phaseolina) | Activity (Aspergillus niger [1]) | Ratio IC50 (Plasma [4])
1 | CC(=O)N1CCN(c2ccc(OCC3COC(Cn4ccnc4)(c4ccc(Cl)cc4Cl)O3)cc2)CC1 (stereo not given) [KETOCONAZOLE] | 12.5 µg/mL (≈ 23.5 µM) | 12.5 µg/mL (≈ 23.5 µM) | 6.25 µg/mL (≈ 11.8 µM) | – | – | – | – | – | – | – | – | – | – | – | –
2 | COc1cc2c(cc1OC)-c1c(OC)c(OC)cc3c1C(CC2)N(S(=O)(=O)c1ccc([N+](=O)[O-])cc1)CC3 (stereo not given) | 12.5 µg/mL (≈ 23.1 µM) | 50 µg/mL (≈ 92.5 µM) | – | 30 µg/mL (≈ 55.5 µM) | – | – | inactive | inactive | inactive | – | – | – | – | – | –
3 | COc1cc2c(cc1OC)-c1c(OCc3ccccc3)c(OC)cc3c1C(CC2)N(S(=O)(=O)c1cccc(C(F)(F)F)c1)CC3 (stereo not given) | 12.5 µg/mL (≈ 19.5 µM) | 25 µg/mL (≈ 39.1 µM) | 25 µg/mL (≈ 39.1 µM) | 8 µg/mL (≈ 12.5 µM) | 25 µg/mL (≈ 39.1 µM) | 6.25 µg/mL (≈ 9.77 µM) | – | – | – | ~3 | – | – | – | – | –
4 | COc1cc2c(cc1OC)-c1c(OCc3ccccc3)c(OC)cc3c1C(CC2)N(S(=O)(=O)c1ccc(C(C)(C)C)cc1)CC3 (stereo not given) | – | 12.5 µg/mL (≈ 19.9 µM) | – | 35 µg/mL (≈ 55.7 µM) | – | 6.25 µg/mL (≈ 9.96 µM) | inactive | inactive | – | – | – | 1 | inactive | – | –
5 | COc1cc2c(cc1OC)-c1c(OC)c(OCc3ccccc3)cc3c1C(CC2)N(S(=O)(=O)c1ccc(C(C)(C)C)cc1)CC3 (stereo not given) | 25 µg/mL (≈ 39.8 µM) | 6.25 µg/mL (≈ 9.96 µM) | 50 µg/mL (≈ 79.6 µM) | 35 µg/mL (≈ 55.7 µM) | 25 µg/mL (≈ 39.8 µM) | – | – | – | inactive | – | – | – | – | – | –
6 | COc1cc2c(cc1OC)-c1c(OCc3ccccc3)c(OC)cc3c1C(CC2)N(S(=O)(=O)c1cccc(C)c1)CC3 (stereo not given) | 25 µg/mL (≈ 42.7 µM) | 12.5 µg/mL (≈ 21.3 µM) | 12.5 µg/mL (≈ 21.3 µM) | 12.7 µg/mL (≈ 21.6 µM) | 3.12 µg/mL (≈ 5.34 µM) | 3.12 µg/mL (≈ 5.34 µM) | – | – | – | ~3 | – | 1 | – | – | –
7 | COc1cc2c(cc1OC)-c1c(OC)c(OC)cc3c1C(CC2)N(S(=O)(=O)c1cccc(C)c1)CC3 (stereo not given) | – | 12.5 µg/mL (≈ 24.5 µM) | 12.5 µg/mL (≈ 24.5 µM) | 12.7 µg/mL (≈ 24.8 µM) | 25 µg/mL (≈ 49.1 µM) | 6.25 µg/mL (≈ 12.3 µM) | – | – | – | ~3 | – | 1 | inactive | – | –
8 | COc1cc2c(cc1OC)-c1c(OC)c(OCc3ccccc3)cc3c1C(CC2)N(S(=O)(=O)c1cccc(C(F)(F)F)c1)CC3 (stereo not given) | – | – | 6.25 µg/mL (≈ 9.77 µM) | 7 µg/mL (≈ 10.9 µM) | 6.25 µg/mL (≈ 9.77 µM) | 6.25 µg/mL (≈ 9.77 µM) | – | – | – | – | 1 | – | inactive | inactive | 3
9 | COc1cc2c(cc1OC)-c1c(OC)c(OC)cc3c1C(CC2)N(S(=O)(=O)c1ccc(C(C)(C)C)cc1)CC3 (stereo not given) | 6.25 µg/mL (≈ 11.3 µM) | 100 µg/mL (≈ 181 µM) | – | 36.7 µg/mL (≈ 66.4 µM) | 12.5 µg/mL (≈ 22.7 µM) | 3.12 µg/mL (≈ 5.66 µM) | inactive | – | – | – | – | – | – | – | –
10 | COc1cc2c(cc1OC)-c1c(OC)c(OC)cc3c1C(CC2)N(S(=O)(=O)c1cccc(C(F)(F)F)c1)CC3 (stereo not given) | 12.5 µg/mL (≈ 22.2 µM) | 25 µg/mL (≈ 44.4 µM) | – | 9.6 µg/mL (≈ 17 µM) | 100 µg/mL (≈ 177 µM) | 25 µg/mL (≈ 44.4 µM) | inactive | – | – | ~3 | – | – | – | – | –

More lines, main results first:

Row | MIC (Macrophomina phaseolina) | MIC (Aspergillus niger [1]) | MIC (Trichoderma reesei [2]) | IC50 (Plasma [3]) | MIC (Bacillus subtilis) | MIC (Escherichia coli) | Compound | Activity (Trichoderma reesei [2]) | Activity (Bacillus subtilis) | Activity (Escherichia coli) | Ratio (Plasma [4]) | Ratio (Trichoderma reesei [5]) | Ratio (Aspergillus niger [6]) | Activity (Macrophomina phaseolina) | Activity (Aspergillus niger [1]) | Ratio IC50 (Plasma [4])
11 | – | – | – | – | 25 µg/mL (≈ 71.5 µM) | 12.5 µg/mL (≈ 35.8 µM) | CC1(C)S[C@@H]2[C@H](NC(=O)[C@H](N)c3ccccc3)C(=O)N2[C@H]1C(=O)O [AMPICILLIN] | – | – | – | – | – | – | – | – | –
12 | 12.5 µg/mL (≈ 20.3 µM) | 50 µg/mL (≈ 81.1 µM) | 6.25 µg/mL (≈ 10.1 µM) | 30 µg/mL (≈ 48.6 µM) | – | 12.5 µg/mL (≈ 20.3 µM) | COc1cc2c(cc1OC)-c1c(OC)c(OCc3ccccc3)cc3c1C(CC2)N(S(=O)(=O)c1ccc([N+](=O)[O-])cc1)CC3 (stereo not given) | – | inactive | – | – | 1 | – | – | – | –
13 | 12.5 µg/mL (≈ 20.3 µM) | 25 µg/mL (≈ 40.5 µM) | – | 32.7 µg/mL (≈ 53 µM) | 12.5 µg/mL (≈ 20.3 µM) | 50 µg/mL (≈ 81.1 µM) | COc1cc2c(cc1OC)-c1c(OCc3ccccc3)c(OC)cc3c1C(CC2)N(S(=O)(=O)c1ccc([N+](=O)[O-])cc1)CC3 (stereo not given) | inactive | – | – | – | – | – | – | – | –
14 | – | – | – | 14.7 µg/mL (≈ 25.6 µM) | 12.5 µg/mL (≈ 21.9 µM) | – | COc1cc2c(cc1OC)-c1c(OC)c(OCc3ccccc3)cc3c1C(CC2)N(S(=O)(=O)c1ccccc1)CC3 (stereo not given) | inactive | – | inactive | ~3 | – | – | inactive | inactive | –
15 | – | 6.25 µg/mL (≈ 10.9 µM) | – | 12.7 µg/mL (≈ 22.1 µM) | – | – | COc1cc2c(cc1OC)-c1c(OCc3ccccc3)c(OC)cc3c1C(CC2)N(S(=O)(=O)c1ccccc1)CC3 (stereo not given) | inactive | inactive | inactive | ~3 | – | – | inactive | – | –
16 | – | 25 µg/mL (≈ 50.4 µM) | – | 15 µg/mL (≈ 30.3 µM) | 50 µg/mL (≈ 101 µM) | 12.5 µg/mL (≈ 25.2 µM) | COc1cc2c(cc1OC)-c1c(OC)c(OC)cc3c1C(CC2)N(S(=O)(=O)c1ccccc1)CC3 (stereo not given) | inactive | – | – | ~3 | – | – | inactive | – | –
17 | – | – | – | 21.3 µg/mL (≈ 118 µM) | – | – | CC(=O)Oc1ccccc1C(=O)O [ASPIRIN] | – | – | – | – | – | – | – | – | –
18 | 50 µg/mL (≈ 85.4 µM) | – | 25 µg/mL (≈ 42.7 µM) | 10.5 µg/mL (≈ 17.9 µM) | 25 µg/mL (≈ 42.7 µM) | 50 µg/mL (≈ 85.4 µM) | COc1cc2c(cc1OC)-c1c(OC)c(OCc3ccccc3)cc3c1C(CC2)N(S(=O)(=O)c1cccc(C)c1)CC3 (stereo not given) | – | – | – | – | – | – | – | inactive | >2
